Source: PubChem BioAssay (Broad Institute)
FGF22 binding: binders of recombinant human FGF22 by thermal shift | Q9HCT0 | SYPRO orange fluorescence; percent of sucrose octasulfate shift, DMSO zero | activity (Tm shift, normalised), % at 9.99 µM | actives 1.5% (n = 340,000) | AID 651658;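 active means mean Tm shift, scaled 0 neutral to 100 positive control, at about 1.3% or above, every replicate too, limit read from the data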
Target sequence (Q9HCT0 whole entry, looked up): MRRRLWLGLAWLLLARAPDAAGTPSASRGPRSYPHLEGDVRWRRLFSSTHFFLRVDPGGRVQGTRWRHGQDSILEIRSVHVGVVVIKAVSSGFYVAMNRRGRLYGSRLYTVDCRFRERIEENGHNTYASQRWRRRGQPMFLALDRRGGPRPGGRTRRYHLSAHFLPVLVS
miR-122 sensor: miR-122 inhibition in Huh7 cells. Huh7 miR-122 Renilla luciferase sensor, 48 h; neutral wells = 0, positive control = 100. activation (reporter increase), % at 12.5 µM. actives 0.3% (n = 340,000). AID 602342;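 active means mean replicate activation score at least 90 and every replicate individually at or above 90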;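 further: higher luciferase means less miR-122 activity so hits act as miR-122 inhibitors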
E-sel inducer: E-selectin induction on HUVECs; HUVEC E-selectin immunofluorescence imaging; normalized: neutral wells 0, TNF-alpha wells 100; activation, % at 7.58 µM; actives 0.37% (n = 260,000); AID 686992;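 active means mean E-selectin-positive cell signal at least 10% of the positive control, reached in at least 60% of replicates, without over 20% cell loss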
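Read-out: % PE-positive cells | Test system: HUVEC | Doses: One compound dose added by pin transfer | Buffer or medium: EGM-2 over gelatin coat | Signal: Immunofluorescence imaging | Benchmarks: TNF-alpha, DMSO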
S100A4 MyoIIA: inhibitors of human S100A4 binding to myosin IIA peptide; S100A4/TAMRA-MyoIIA peptide fluorescence polarization; P26447; inhibition, % at 10.7 µM; actives 0.14% (n = 360,000);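 active means mean inhibition of at least 70% across replicates, with every replicate also reaching that level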
Target sequence (P26447 whole entry, looked up): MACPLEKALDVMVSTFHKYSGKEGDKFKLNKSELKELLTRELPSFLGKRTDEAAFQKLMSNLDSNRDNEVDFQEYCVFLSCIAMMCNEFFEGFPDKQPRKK
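assay system = human S100A4 monomer with TAMRA-labelled myosin IIA peptide | also added = labelled myosin peptide probe, 5 nM | incubation = 5 min between mix addition and reading | control set = DMSO and TFP controls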
SIRT5 block: inhibitors of human sirtuin-5 desuccinylase | Q9NXA8 | Purified SirT5, succinyl-peptide AMC, trypsin-coupled fluorescence | inhibition, % at 15 µM | actives 1.1% (n = 330,000); in the data active means inhibition above about 15%
Target sequence (Q9NXA8 whole entry, looked up): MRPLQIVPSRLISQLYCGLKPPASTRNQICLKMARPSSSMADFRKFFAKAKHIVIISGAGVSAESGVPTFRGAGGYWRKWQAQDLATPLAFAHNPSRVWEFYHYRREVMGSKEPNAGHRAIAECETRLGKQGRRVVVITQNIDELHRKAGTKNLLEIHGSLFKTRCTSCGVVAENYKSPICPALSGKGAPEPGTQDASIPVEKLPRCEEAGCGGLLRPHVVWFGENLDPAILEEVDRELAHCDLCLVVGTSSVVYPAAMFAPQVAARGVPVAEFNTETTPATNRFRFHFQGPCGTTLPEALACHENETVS
Large screens that a line does not name were inactive; [ ] = another dose, or the depositor's remark. In the library only some 2.5% were active in any assay of this set; here they are far more common.

CN(Cc1ccccc1)C(c1ccnc2ccccc12)c1nnnn1-c1ccc2c(c1)OCCO2 (centres undefined)	SIRT5 block 39 (no result: miR-122 sensor)
O=C(CC(CC(=O)c1ccccc1)c1ccccn1)c1ccccc1	FGF22 binding 44 (no result: SIRT5 block)
O=C(C[C@@H]1CC[C@H]2[C@@H](COC[C@H](O)CN2C(=O)c2ccccn2)O1)NC1CCC1	none
CCOC(=O)c1cnc(-c2ccccc2)nc1N1CC(C)OC(C)C1 (centres undefined)	FGF22 binding 43 (no result: miR-122 sensor)
C[C@H](CO)N1C[C@H](C)[C@H](CN(C)Cc2ccc(C(F)(F)F)cc2)Oc2c(NC(=O)c3ccc(-c4nccs4)cc3)cccc2C1=O	SIRT5 block 16
C[C@@H]1CN([C@@H](C)CO)C(=O)c2cc(NC(=O)Nc3ccc(F)cc3)ccc2O[C@@H]1CN(C)S(=O)(=O)c1cccs1	E-sel inducer 161
Cc1ccc(S(=O)(=O)N[C@H]2CC[C@@H](CCNC(=O)CN3CCOCC3)O[C@H]2CO)cc1	none (no result: miR-122 sensor)
CC(C)NC(=O)N1CC2(C1)[C@H](c1ccccc1)[C@@H](CO)N2Cc1ccccc1	none (no result: miR-122 sensor)
CO[C@@H]1CC[C@H]2CCOc3c(C#N)cccc3C(=O)N(C)C[C@H](C)C(=O)N(C)C[C@H]1O2	S100A4 MyoIIA 122 (no result: miR-122 sensor)
Cc1cc(C(=O)Nc2cccc3c2O[C@H](CN(C)Cc2ccc(C(F)(F)F)cc2)[C@H](C)CN([C@@H](C)CO)C3=O)n(C)n1	none
COc1ccc(OCc2cc(C(=O)NCCN3CCCC(O)C3)no2)c(Cl)c1 (centres undefined)	none
COCC(=O)N(C)C[C@H]1Oc2cc(-c3ccncc3)ccc2S(=O)(=O)N([C@@H](C)CO)C[C@H]1C	none
Cc1ccc(S(=O)(=O)Nc2cc3c4c(c2)C(C)C(=O)N4CCC3)cc1 (centres undefined)	none
C[C@H]1CN([C@@H](C)CO)C(=O)c2cc(C#Cc3cccc(F)c3)cnc2O[C@H]1CN(C)CC1CCCC1	none
CC(C)(C)c1ccc(OCCNC(=O)Cc2ccc(F)cc2)cc1	FGF22 binding 1.6 (no result: miR-122 sensor)
CC(C)NC(=O)Nc1ccc2c(c1)CC(=O)N([C@H](C)CO)C[C@H](C)[C@H](CN(C)C)O2	none
Cc1nn(-c2ccncc2)c2c1C(=O)CC(C)(C)C2Br (centres undefined)	none (no result: miR-122 sensor)
C/C=C/c1cnc2c(c1)C(=O)N([C@@H](C)CO)C[C@@H](C)[C@H](CN(C)S(=O)(=O)c1ccc(F)cc1)O2	none
COc1cc(OC)cc(C(=O)N2CCC(N3CCN(c4ccccc4OC)CC3)CC2)c1	SIRT5 block 24 (no result: miR-122 sensor)
c1ccc(Nc2nc(N3CCCC3)nc(N3CCOCC3)n2)cc1	none (no result: miR-122 sensor)
Cc1ccc(S(=O)(=O)N(C)C[C@@H]2Oc3ccc(NC(=O)Nc4ccc5c(c4)OCO5)cc3CC(=O)N([C@@H](C)CO)C[C@@H]2C)cc1	miR-122 sensor 113.4[16.7 µM]
Clc1nc(Nc2ccc(N3CCOCC3)cc2)c2ccccc2n1	FGF22 binding 43 (no result: miR-122 sensor, E-sel inducer)
COc1ccc(NS(=O)(=O)c2cc(NC(=O)c3ccco3)ccc2N2CCCCC2)cc1	miR-122 sensor 209 (no result: FGF22 binding, E-sel inducer, S100A4 MyoIIA, SIRT5 block)
CN1C(=O)c2cc(NC(=O)Cc3ccccc3)ccc2OC[C@H]2O[C@@H](CC(=O)NCC3CC3)CC[C@@H]21	none
C[C@H](CO)N1C[C@H](C)[C@H](CN(C)C(=O)c2ccncc2)OCc2cn(nn2)CCCC1=O	none (no result: FGF22 binding, S100A4 MyoIIA, SIRT5 block)
CCOC(=O)c1c(NC(=O)Cn2ccsc2=N)sc(C)c1C	FGF22 binding 43 (no result: E-sel inducer)
Cc1cc(C(=O)N/N=C/C=C/c2ccc(Br)cc2)n[nH]1	none
CO[C@H]1CN(C)C(=O)c2cc(NC(=O)Nc3c(C)noc3C)ccc2OC[C@H](C)N(CC2CC2)C[C@H]1C	none (no result: miR-122 sensor)
COC(=O)Cc1cc(=O)[nH]c(/N=C(\N)Nc2ccc(C)cc2)n1	none (no result: E-sel inducer)
CC(C)NC(=O)Nc1ccc2c(c1)C(=O)N([C@@H](C)CO)C[C@@H](C)[C@@H](CN(C)C(=O)c1ccncc1)OCCCC[C@@H](C)O2	none
Cc1noc(C)c1C(=O)OCC(=O)Nc1cccc(S(N)(=O)=O)c1	FGF22 binding 43 (no result: miR-122 sensor, E-sel inducer)
Cc1cccc(-c2cc(C(=O)Nc3ccc4c(c3)OCCO4)c3ccccc3n2)c1	none (no result: FGF22 binding, E-sel inducer, S100A4 MyoIIA, SIRT5 block)
COc1ccc2c3c(n(C)c2c1)[C@H](CO)N(C)CC31CN(C(=O)c2ccccc2F)C1	none (no result: miR-122 sensor, SIRT5 block)
COCC(=O)Nc1ccc2c(c1)[C@@H]1C[C@H](CC(=O)NCC3CC3)O[C@H](CO)[C@@H]1O2	none
C[C@@H]1CCCCO[C@H](CN(C)CC2CCCCC2)[C@H](C)CN([C@@H](C)CO)C(=O)c2cc(NS(=O)(=O)c3cccs3)ccc2O1	none
O=C(COC(=O)c1cccnc1Cl)Nc1cccc(S(=O)(=O)N2CCOCC2)c1	none
Cc1cccc(S(=O)(=O)N(C)C[C@@H]2OCc3ccccc3-c3c(n(C)c4ccccc34)C(=O)N([C@@H](C)CO)C[C@@H]2C)c1	none (no result: miR-122 sensor)
CO[C@@H]1CC[C@@H]2CCOc3c(C#N)cccc3C(=O)N(C)C[C@@H](OC)[C@@H](C)C(=O)N(C)C[C@@H]1O2	SIRT5 block 35 (no result: miR-122 sensor)
CC(C)NC(=O)N(C)C[C@H]1OCCCC[C@H](C)Oc2ccc(NS(=O)(=O)c3ccccc3)cc2C(=O)N([C@@H](C)CO)C[C@H]1C	none
COc1cccc(-c2ccc3c(c2)[C@H]2[C@H](CCN2C(=O)c2ccccc2F)[C@@H](CO)N3C)c1	none (no result: S100A4 MyoIIA, SIRT5 block)
CC(=O)c1ccc(N(CC(=O)Nc2cc(C)on2)S(=O)(=O)c2ccc(C)cc2)cc1	FGF22 binding 43
N#C[C@@H]1[C@H](c2ccc(C3=CCCC3)cc2)[C@@H](CO)N1C(=O)C1CC1	none (no result: miR-122 sensor)
O=S(=O)(N[C@H]1CC[C@@H](CCn2cc(-c3ccc(F)cc3)nn2)O[C@@H]1CO)c1ccccc1F	none (no result: miR-122 sensor)
CN(C)C(=O)c1cccc(-c2ccc([C@@H]3[C@H](CO)N4C(=O)CN(C(=O)C5CC5)C[C@@H]34)cc2)c1	SIRT5 block 19 (no result: FGF22 binding, miR-122 sensor)
O=C(Cc1ccncc1)N1CC[C@@H]2[C@H](CO)Nc3ccc(-c4ccccc4F)cc3[C@@H]21	none
C[C@@H]1CCCCO[C@H](CN(C)S(=O)(=O)c2cn(C)cn2)[C@@H](C)CN([C@@H](C)CO)C(=O)c2cc(NC(=O)Cc3ccccc3)ccc2O1	none (no result: S100A4 MyoIIA, SIRT5 block)
C[C@H](CO)N1C[C@H](C)[C@@H](CN(C)S(C)(=O)=O)Oc2ccc(NC(=O)Cn3cnnn3)cc2C1=O	none
CO[C@H]1CN(C)C(=O)c2cc(NC(=O)Nc3cc(Cl)cc(Cl)c3)ccc2OC[C@@H](C)NC[C@H]1C	SIRT5 block 103.0 (no result: FGF22 binding, S100A4 MyoIIA)
Cc1csc(Nc2ccccc2)[n+]1-c1ccccc1	FGF22 binding 43 (no result: miR-122 sensor, E-sel inducer)
COc1cccc(OCc2ccc(Cn3nc(NC(=O)NCCc4ccc(OC)c(OC)c4)c4ccccc43)cc2)c1	SIRT5 block 35
CCN(C[C@H]1N[C@@](C)(C(=O)OC)[C@H]2C(=O)N(C)C(=O)[C@@H]12)C(=O)c1ccccc1	none (no result: miR-122 sensor)
